In brackets after ≈: the same amount, converted by molar mass.
Columns and labels:
[1] = test system: Trypanosoma brucei brucei; test: Antitrypanosomal activity against blood stream stage of Trypanosoma brucei brucei after 48 hrs by Cell Titre Glo assay; assay type: functional, organism-based
How it was run: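 Culture-adapted parasites were grown in HMI-9 with 10% heat-inactivated FBS, 10% Serum Plus and penicillin/streptomycin to 1 × 10⁶ cells/mL, then diluted to 1 × 10⁴ cells/mL. DMSO dilution series were pin-transferred and plates held 48 h at 37 °C in 5% CO2. After 30 min at room temperature, CellTiter-Glo was added and luminescence read after 8 min.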

HEK293 = test: Cytotoxicity against HEK293 cells after 72 hrs by Cell Titre Glo assay; assay type: cell-based; details: Homo sapiens, HEK293, 72 h
How it was run: (§1)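 Human cells grown to 80% confluence were plated in 384-well format and received compound dilutions by pin tool. After 72 h at 37 °C in 5% CO2, viability was measured by CellTiter-Glo luminescence.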

HepG2 = test: Cytotoxicity against human HepG2 cells after 72 hrs by Cell Titre Glo assay; assay type: cell-based; details: HepG2, 72 h; how it was run: as §1
Raji = test: Cytotoxicity against human Raji cells after 72 hrs by Cell Titre Glo assay; assay type: cell-based; how it was run: as §1
[2] = Permeability of the compound at pH 7.4 by PAMPA; assay type: ADME; details: for permeability: pampa, BLD = below limit of detection; for Papp: PAMPA, read-out: permeability
How it was run: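 Compound (10 mM DMSO stock) was diluted in system solution buffer pH 7.4 and placed in the donor chamber of a PAMPA sandwich whose membrane was coated with GIT lipid. Acceptor buffer filled the acceptor chamber, and the assembly was stirred for 30 min. Donor and acceptor UV spectra (250–500 nm) were compared with a reference to give the permeability coefficient. Run in triplicate.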

[3] = test system: Trypanosoma brucei brucei; test: Antitrypanosomal activity against Trypanosoma brucei brucei 221 after 48 hrs by Cell Titre Glo assay; assay type: functional, organism-based; details: Trypanosoma brucei, 221, 48 h
How it was run: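 Bloodstream-form parasites grown in HMI-9 with 10% heat-inactivated FBS, 10% Serum Plus and penicillin/streptomycin at 37 °C, 5% CO₂, to 1 × 10⁶ cells/mL. Diluted to 1 × 10⁴ cells/mL, then dosed with a DMSO dilution series by pin transfer. Incubated 48 h at 37 °C, 5% CO₂. Viability read by CellTiter-Glo luminescence. EC₅₀ from a variable-slope sigmoidal fit. Mean of six replicates, errors as 95% CI.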

BJ = test: Cytotoxicity against human BJ cells after 72 hrs by Cell Titre Glo assay; assay type: cell-based; how it was run: as §1
[4] = Kinetic solubility of the compound in PBS buffer at pH 7.4 after 18 hrs by UV spectrophotometric analysis; assay type: physicochemical; details: for Kinetic_solubility: buffer, pH 7.4, 18 h, BLD = below limit of detection; for solubility kinetic at 18 h: PBS buffer, pH 7.4, read-out: Kinetic_solubility
How it was run: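 Compound from a 10 mM stock was added to PBS pH 7.4 and left 18 h at room temperature. The suspension was filtered, and the filtrate was mixed 1:1 with 1-propanol. Solubility was derived from UV spectrum AUC (250–500 nm) relative to a 1-propanol/PBS reference. Run in triplicate.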

[5] = Half life in human liver microsomes; assay type: ADME, Microsome
How it was run: (§2)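 Liver microsomes (human: pooled from 200 mixed-gender donors; mouse: female […]) were diluted in 0.1 M potassium phosphate, pH 7.4, with EDTA, then spiked from a 2 mM DMSO/acetonitrile compound stock. Reactions were started with cofactor solutions A+B and kept at 37 °C with shaking. Samples at 0, 0.5, 1, 2 and 4 h were quenched with cold methanol containing 10 μM warfarin and analysed by UPLC-MS (SIR). k = −2.303 × slope of log peak-area ratio versus time; t1/2 = 0.693/k.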

[6] = Half life in mouse liver microsomes; assay type: ADME, Microsome; how it was run: as §2
[7] = test system: Trypanosoma brucei rhodesiense; test: Antitrypanosomal activity against bloodstream forms of wild type Trypanosoma brucei rhodesiense STIB900 after 70 hrs by Alamar Blue assay; assay type: functional, organism-based; details: STIB900, 70 h
How it was run: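 T. b. rhodesiense STIB 900 was cultured in MEM with Earle's salts and Baltz supplements (0.2 mM 2-mercaptoethanol, 1 mM Na-pyruvate, 0.5 mM hypoxanthine, 15% heat-inactivated horse serum). 2000 bloodstream forms per well were exposed to serial drug dilutions for 70 h at 37 °C in humidified 5% CO2. Resazurin followed for 2–4 h, read by fluorescence (ex 536/em 588 nm). IC50 came from sigmoidal curves by linear regression.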

[8] = test system: Trypanosoma brucei gambiense; test: Antitrypanosomal activity against Trypanosoma brucei gambiense STIB930 after 70 hrs by Alamar Blue assay; assay type: functional, organism-based; details: STIB930, 70 h
How it was run: (§3)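 T. b. gambiense strains were grown in HMI-9 with 15% heat-inactivated FBS and 5% human serum. 10000 trypanosomes per well were seeded into serial drug dilutions and held 70 h at 37 °C in humidified 5% CO2. Resazurin was then added for a further 4–6 h, and fluorescence was read (ex 536/em 588 nm). IC50 was taken by linear regression from sigmoidal dose-inhibition curves.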

[9] = test system: Trypanosoma brucei gambiense; test: Antitrypanosomal activity against Trypanosoma brucei gambiense KO48 after 70 hrs by Alamar Blue assay; assay type: functional, organism-based; details: KO48, 70 h; how it was run: as §3
[10] = test system: Trypanosoma brucei gambiense; test: Antitrypanosomal activity against Trypanosoma brucei gambiense DAL 898R after 70 hrs by Alamar Blue assay; assay type: functional, organism-based; how it was run: as §3

Q: Which EC50 [1] does the source give for `O=C(Nc1nc2ccccc2s1)c1cc([N+](=O)[O-])ccc1Cl` here?
A: 1600 nM

Q: Which EC50 [1] does the source give for `O=C(Nc1ccc(F)c(Cl)c1)c1cc([N+](=O)[O-])ccc1Cl` here?
A: 950 nM

Q: For `Cc1c(NC(=O)c2cc([N+](=O)[O-])ccc2Cl)cccc1-c1nc2ccccc2s1`, which EC50 (HEK293) is on record?
A: > 25000 nM

Q: And the EC50 (HepG2)?
A: > 25000 nM

Q: And the EC50 (Raji)?
A: > 25000 nM

Q: And the permeability [2]?
A: BLD

Q: What about the EC50 [3] of the same molecule?
A: 680 nM

Q: And the EC50 (BJ)?
A: > 25000 nM

Q: And the Kinetic_solubility [4]?
A: BLD

Q: Which EC50 (HEK293) does the source give for `COc1ccc(-c2nc3ccccc3s2)cc1NC(=O)c1cc([N+](=O)[O-])ccc1Cl` here?
A: > 25000 nM

Q: And the EC50 (HepG2)?
A: > 25000 nM

Q: And the half-life [5]?
A: 3.7 h

Q: And the EC50 (Raji)?
A: > 25000 nM

Q: And the permeability [2]?
A: BLD

Q: And the half-life [6]?
A: > 4 h

Q: What about the EC50 [3] of the same molecule?
A: 120 nM

Q: What about the EC50 (BJ) of the same molecule?
A: > 25000 nM

Q: What about the Kinetic_solubility [4] of the same molecule?
A: BLD

Q: What about the EC50 [7] of the same molecule?
A: 73 nM

Q: What about the EC50 [8] of the same molecule?
A: 63 nM

Q: For `O=C(Nc1cc(-c2nc3ccccc3s2)ccc1F)c1cc([N+](=O)[O-])ccc1Cl`, which EC50 (HEK293) is on record?
A: > 25000 nM

Q: What about the EC50 (HepG2) of the same molecule?
A: > 25000 nM

Q: And the EC50 (Raji)?
A: > 25000 nM

Q: And the Papp [2]?
A: 191 ×10⁻⁶ cm/s

Q: What about the EC50 [3] of the same molecule?
A: 160 nM

Q: What about the EC50 (BJ) of the same molecule?
A: > 25000 nM

Q: And the Kinetic_solubility [4]?
A: BLD

Q: And the EC50 [7]?
A: 230 nM

Q: What about the EC50 [8] of the same molecule?
A: 200 nM

Q: With `O=C(Nc1ccc(F)c(-c2nc3ccccc3s2)c1)c1cc([N+](=O)[O-])ccc1Cl` as the molecule, how does the EC50 (HEK293) read?
A: > 25000 nM

Q: And the EC50 (HepG2)?
A: > 25000 nM

Q: And the EC50 (Raji)?
A: > 25000 nM

Q: What about the Papp [2] of the same molecule?
A: 17 ×10⁻⁶ cm/s

Q: What about the EC50 [3] of the same molecule?
A: 250 nM

Q: And the EC50 (BJ)?
A: > 25000 nM

Q: What about the solubility kinetic at 18 h [4] of the same molecule?
A: 0.49 µM (≈ 0.21 µg/mL)

Q: What about the EC50 [7] of the same molecule?
A: 69 nM

Q: And the EC50 [8]?
A: 63 nM

Q: Which results are given for `O=C(Nc1ccc(F)c(-c2nc3ccccc3s2)c1)c1cc([N+](=O)[O-])c(N2CCNCC2)cc1Cl`?
A: EC50 (HEK293): > 25000 nM; EC50 (HepG2): > 25000 nM; half-life [5]: > 4 h; EC50 (Raji): > 25000 nM; half-life [6]: > 4 h; EC50 [3]: 58 nM; EC50 (BJ): > 25000 nM; EC50 [7]: 140 nM; EC50 [8]: 170 nM

Q: Which EC50 (HEK293) does the source give for `COc1ccc(-c2nc3ccccc3s2)cc1NC(=O)c1cc([N+](=O)[O-])c(N2CCN(C)CC2)cc1Cl` here?
A: > 25000 nM

Q: What about the EC50 (HepG2) of the same molecule?
A: > 25000 nM

Q: What about the EC50 (Raji) of the same molecule?
A: > 25000 nM

Q: And the Papp [2]?
A: 676 ×10⁻⁶ cm/s

Q: And the EC50 [3]?
A: 140 nM

Q: And the EC50 (BJ)?
A: > 25000 nM

Q: And the solubility kinetic at 18 h [4]?
A: 0.5 µM (≈ 0.269 µg/mL)

Q: What about the EC50 [7] of the same molecule?
A: 170 nM

Q: What about the EC50 [8] of the same molecule?
A: 73 nM

Q: Which EC50 (HEK293) does the source give for `COC(=O)C1CCN(c2cc(Cl)c(C(=O)Nc3cc(-c4nc5ccccc5s4)ccc3C)cc2[N+](=O)[O-])CC1` here?
A: > 25000 nM

Q: And the EC50 (HepG2)?
A: > 25000 nM

Q: What about the EC50 (Raji) of the same molecule?
A: > 25000 nM

Q: And the Papp [2]?
A: 24 ×10⁻⁶ cm/s

Q: What about the EC50 [3] of the same molecule?
A: 310 nM

Q: And the EC50 (BJ)?
A: > 25000 nM

Q: What about the Kinetic_solubility [4] of the same molecule?
A: BLD

Q: With `O=C(Nc1ccc([N+](=O)[O-])cc1)c1cc([N+](=O)[O-])ccc1Cl` as the molecule, how does the EC50 [1] read?
A: 1800 nM

Q: For `O=C(Nc1ccc2oc(-c3ccc(F)cc3)nc2c1)c1cc([N+](=O)[O-])ccc1Cl`, which EC50 [9] is on record?
A: 2600 nM

Q: And the EC50 [3]?
A: 6000 nM

Q: And the EC50 [10]?
A: 4400 nM

Q: And the EC50 [7]?
A: 3800 nM

Q: What about the EC50 [8] of the same molecule?
A: 420 nM

Q: What about the EC50 [1] of the same molecule?
A: 640 nM

Q: For `O=C(Nc1ccc2oc(-c3ccccc3Cl)nc2c1)c1cc([N+](=O)[O-])ccc1Cl`, which EC50 [1] is on record?
A: 2800 nM

Q: Which EC50 [1] does the source give for `O=C(Nc1ccc2oc(-c3ccccc3Br)nc2c1)c1cc([N+](=O)[O-])ccc1Cl` here?
A: 4200 nM

Q: With `O=C(Nc1ccc2oc(-c3ccccc3F)nc2c1)c1cc([N+](=O)[O-])ccc1Cl` as the molecule, how does the EC50 [1] read?
A: 4900 nM

Q: For `O=C(Nc1ccc2oc(-c3ccccc3)nc2c1)c1cc([N+](=O)[O-])ccc1Cl`, which EC50 [1] is on record?
A: 6100 nM

Q: Which EC50 [1] does the source give for `O=C(Nc1nc(-c2ccc(F)cc2)cs1)c1cc([N+](=O)[O-])ccc1Cl` here?
A: 370 nM

Q: With `O=C(Nc1nc(-c2ccc(F)cc2F)cs1)c1cc([N+](=O)[O-])ccc1Cl` as the molecule, how does the EC50 [1] read?
A: 400 nM

Q: For `Cc1sc(NC(=O)c2cc([N+](=O)[O-])ccc2Cl)nc1-c1ccccc1`, which EC50 [1] is on record?
A: 540 nM

Q: For `Cc1ccc(-c2csc(NC(=O)c3cc([N+](=O)[O-])ccc3Cl)n2)cc1`, which EC50 [1] is on record?
A: 1200 nM

Q: With `COc1ccc(OC)c(-c2csc(NC(=O)c3cc([N+](=O)[O-])ccc3Cl)n2)c1` as the molecule, how does the EC50 [1] read?
A: 2100 nM

From ChEMBL document CHEMBL2321751, “Optimization of chloronitrobenzamides (CNBs) as therapeutic leads for human African trypanosomiasis (HAT)” (J Med Chem, 2013)
